# IMP-1 inh = blocks Pseudomonas aeruginosa IMP-1 metallo-beta-lactamase. purified IMP-1, nitrocefin hydrolysis, epi-absorbance fluorescence. inhibition, % at 5.6 µM. 290,000 tested, 0.45% active. AID 1556;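 active means inhibition above the mean plus 3 SD of all compounds in the same screening run, cut at about 4.5% in these data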;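 further: 0% = IMP-1 with DMSO and 100% = DMSO wells lacking enzyme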
#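 Assay system: purified recombinant IMP-1 beta-lactamase. Input: IMP-1 0.2 nM before substrate addition. Buffer or medium: Zinc- and detergent-supplemented HEPES buffer, pH 7.1. Schedule: 25 °C, 15 min preincubation, 25 min reaction. Signal: Epi-absorbance fluorescence, 480 nm excitation, 530 nm emission. Evaluation: percent inhibition from optical density relative to buffer-blank wells.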
# HCV NS3 hel inh = blocks Hepatitis C virus NS3 helicase unwinding; 290,000 tested, 0.56% active; NS3 helicase DNA unwinding, Cy5 molecular beacon fluorescence; inhibition, % at 10.9 µM; AID 1800;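 active means inhibition above the mean of all tested compounds plus 3 SD, set per campaign, cut at about 35% in these data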;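 further: 0% = DMSO wells and 100% = thioflavine S control wells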
#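 test system = hepatitis C virus NS3 helicase domain fragment enzyme | reagent = annealed dual-labelled DNA beacon duplex, ATP-started | times = 1 h at 25 °C | detection = Cy5 fluorescence, 0 and 60 min reads | read-out basis = percent inhibition from t60/t0 fluorescence ratio | control set = DMSO and thioflavine S | replication = one well per compound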
# SUMO HTRF inh = blocks human SUMOylation mediated by UBC9. P63279. HTRF SUMOylation assay, SAE1/SAE2 + UBC9, in vitro. inhibition, % at 35 µM. 290,000 tested, 0.36% active. AID 2006; in the data active means inhibition above about 50%, passing the limit was not always enough
# Target sequence (P63279 whole entry, looked up): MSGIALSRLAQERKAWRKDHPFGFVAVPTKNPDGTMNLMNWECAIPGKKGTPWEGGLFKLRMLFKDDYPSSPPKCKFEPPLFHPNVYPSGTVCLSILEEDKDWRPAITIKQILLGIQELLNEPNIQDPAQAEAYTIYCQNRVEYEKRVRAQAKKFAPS
# VIM-2 inh = inhibitors of Pseudomonas aeruginosa VIM-2 metallo-beta-lactamase; 290,000 tested, 0.89% active; purified VIM-2, nitrocefin hydrolysis, epi-absorbance fluorescence; inhibition, % at 5.6 µM;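 active means inhibition above the mean of all tested compounds plus 3 SD, cutoff set per screening run, cut at about 7.5% in these data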;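 further: red hydrolysis product quenches plate fluorescence so inhibitors raise well fluorescence; 0% = enzyme with DMSO and 100% = DMSO without enzyme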
# PHOSPHO1 inh = blocks human PHOSPHO1 phosphatase activity | 290,000 tested, 1.1% active | inhibition, % at 13.3 µM | Q8TCT1 | recombinant PHOSPHO1, absorbance phosphatase assay; in the data active means inhibition above about 60%
# Target sequence (Q8TCT1 whole entry, looked up): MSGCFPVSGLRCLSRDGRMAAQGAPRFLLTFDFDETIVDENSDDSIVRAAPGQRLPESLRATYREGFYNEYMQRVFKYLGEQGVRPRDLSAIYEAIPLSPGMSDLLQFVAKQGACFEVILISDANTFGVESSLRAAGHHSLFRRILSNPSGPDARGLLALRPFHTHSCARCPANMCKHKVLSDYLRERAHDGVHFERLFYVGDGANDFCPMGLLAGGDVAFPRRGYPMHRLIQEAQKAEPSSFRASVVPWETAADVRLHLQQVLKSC
# core dimer inh = blocks dimerization of HCV core protein; TR-FRET GST/Flag-core106 dimerization, 1536-well; inhibition, % at 5 µM; 300,000 tested, 0.33% active;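 active means inhibition above the mean of all tested compounds plus 3 SD, set per screening campaign, cut at about 45% in these data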
#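 Test system: GST/Flag-tagged HCV core106 proteins; Medium: KF-containing HEPES buffer, pH 7.45, DTT, CHAPS, BSA; Times: compound-protein-antibody incubation 4 h at 22.5 °C; Detection: TR-FRET 671 and 617 nm emission; Benchmarks: wells lacking GST-core106 and wells with excess unlabelled core106.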
# An asterisk follows results filed as active; / = no result shown. Most compounds without a hit are left out; they make up all but 3.1% or so of the library.
SMILES,IMP-1 inh,HCV NS3 hel inh,SUMO HTRF inh,VIM-2 inh,PHOSPHO1 inh,core dimer inh
N=C1/C(=C\c2ccc(-c3cccc(C(=O)O)c3)o2)C(=O)N=C2SC=C(c3ccccc3)N12,2.7,18.3,32.9,-1.6,80.4*,25.1
Cc1oc2c(C)c3oc(=O)c(CCC(=O)NCCCN4CCOCC4)c(C)c3cc2c1C,-2.1,-33.9,31.1,4.7,18.2,2.6
O=C1CSC(=S)N1c1cccc(F)c1,4.9*,1.3,7.8,2.1,34.0,-1.4
O=S(=O)(NCc1csc(-c2cccnc2)n1)c1ccc(Br)cc1,-1.0,4.5,12.1,-1.7,80.2*,-9.2
O=C(CN1C(=O)NC2(CCCC2)C1=O)N1CCN(c2cccc(C(F)(F)F)c2)CC1,/,/,/,/,/,-5.7
Cc1c(NC(=O)c2cccnc2Cl)c(=O)n(-c2ccccc2)n1C,7.0*,5.4,-7.4,-0.2,28.6,3.2
Cc1coc2c(C)c3oc(=O)c(CCC(=O)N4C[C@H]5C[C@@H](C4)c4cccc(=O)n4C5)c(C)c3cc12,-3.0,-8.0,21.9,7.7*,23.4,0.7
NC(=O)COC(=O)c1c2c(nc3ccccc13)CCCCC2,-1.8,-5.8,0.1,-0.2,0.6,5.8
COc1cccc(N2CC(NS(=O)(=O)c3cccnc3)CC2=O)c1 (stereo unspecified),/,/,/,/,/,-10.8
COc1ccc(CC(=O)N/N=C(/C)c2ccco2)cc1,-2.2,-2.3,17.8,-1.3,44.8,-17.7
CCC(C)(C)NC(=O)C(c1ccc(OC)cc1)N(C(=O)CCC(=O)Nc1cc(C)on1)c1ccc2c(c1)OCO2 (stereo unspecified),-1.8,0.0,-10.7,-4.6,23.9,16.1
O=C(Nc1ccc([N+](=O)[O-])cc1Br)c1cc2ccccc2nc1Cl,0.7,1.7,-5.8,0.9,-34.5,9.6
Cc1cc(N2CCCC(C(=O)Nc3cccc4ccccc34)C2)n2ncnc2n1 (stereo unspecified),-2.1,-4.1,4.9,-0.3,-10.1,-2.3
O=C(COC(=O)c1ccccc1Br)NCCC1=CCCCC1,-3.0,-5.2,22.2,-1.6,6.6,0.6
O=C(O)c1ccc(Nc2c3ccccc3nc3ccccc23)cc1,-1.3,-12.9,3.5,-2.2,28.6,0.2
O=[N+]([O-])c1ccc(N2CCN(CCO)CC2)c2ncccc12,-4.3,1.7,67.7,-0.9,-9.7,-1.4
O=C(c1ccco1)c1coc2c1cc(O)c1ccccc12,3.0,13.7,23.3,2.1,49.8,-0.1
COc1cccc(C(=O)c2c[nH]c(C(=O)NCCCN3CCOCC3)c2)c1,-1.7,3.3,8.2,3.3,32.8,1.4
CN(C)C(=O)c1sccc1Oc1ccc(F)cc1[N+](=O)[O-],-1.8,6.3,4.7,0.6,35.9,-1.7
Cc1cc2cc(C(c3nnnn3C3CCCC3)N(Cc3cccnc3)Cc3ccco3)c(=O)[nH]c2cc1C (stereo unspecified),-0.8,-5.3,14.9,-3.3,82.6*,10.7
Cc1nc2c(c(=O)c3ccccc3n2C)c(=O)n1-c1ccc(F)cc1,-0.9,4.7,16.4,8.0*,-2.1,6.5
Cc1ccc(C2C3=C(CCCC3=O)Nc3[nH]c(=S)[nH]c(=O)c32)cc1 (stereo unspecified),-2.4,28.4,10.7,-4.6,102.5*,1.2
Cc1nn(CC(=O)NCCc2cccs2)c(=O)c2cc3ccccc3n12,-3.5,9.1,13.3,-1.6,16.9,0.7
CC1CN(C(=O)CCNS(=O)(=O)c2ccc(Br)cc2)CC(C)O1 (stereo unspecified),/,/,/,/,/,2.9
CC[C@@H](C)[C@H](NC(=O)Cc1c(C)c2cc3c(C)coc3c(C)c2oc1=O)C(=O)O,-3.5,16.6,25.8,1.7,/,1.7
CCOc1ccc2c(c1)-c1c(ssc1=S)C(C)(C)N2C,-3.9,-2.2,-11.5,-2.0,69.5*,-8.0
CN(C)c1ccc(N=Nc2ccc(S(N)(=O)=O)cc2)cc1,9.1*,2.1,21.1,-2.9,10.3,-33.7
Oc1ccccc1-c1cc(-c2ccco2)[nH]n1,0.6,9.7,34.5,-4.9,73.1*,0.3
Cc1c(C)c2ccc(OCC(=O)NC3CCN(Cc4ccccc4)CC3)cc2oc1=O,-3.2,2.0,6.4,12.0*,43.5,-4.8

# Screens: PubChem, several laboratories
